Laboratory results published in ChEMBL document CHEMBL2390927, “Design, synthesis and antimicrobial evaluation of novel benzimidazole type of Fluconazole analogues and their synergistic effects with Chloromycin, Norfloxacin and Fluconazole” (2013).
Converted amounts (≈) assume the structure as drawn.

Legend:
[1] = tested on: Escherichia coli; experiment: Potentiation of chloromycin-induced antibacterial activity against Escherichia coli JM109 at MIC after 24 hrs by two-fold serial dilution method; assay type: functional
[2] = tested on: Escherichia coli; experiment: Potentiation of norfloxacin-induced antibacterial activity against Escherichia coli JM109 at 2 times MIC after 24 hrs by two-fold serial dilution method; assay type: functional
[3] = tested on: Bacillus; experiment: Potentiation of chloromycin-induced antibacterial activity against Bacillus proteus ATCC 13315 at 2 times MIC after 24 hrs by two-fold serial dilution method; assay type: functional
[4] = tested on: Cyberlindnera jadinii; experiment: Antifungal activity against Candida utilis after 24 hrs by two-fold serial dilution method; assay type: functional; details: Williopsis jadinii
Outline: (§1)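 Spore suspension in sterile distilled water from one-day-old cultures on Sabouraud agar, final 1–5 × 10³ spore mL⁻¹. Compound stocks diluted in sterile RPMI 1640 as two-fold serial dilutions in microdilution plates. MIC is the lowest concentration completely inhibiting growth. Growth monitored visually and spectrophotometrically, in triplicate.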

[5] = tested on: Bacillus subtilis; experiment: Potentiation of norfloxacin-induced antibacterial activity against Bacillus subtilis ATCC 21216 at 2 times MIC after 24 hrs by two-fold serial dilution method; assay type: functional
[6] = tested on: Staphylococcus aureus; experiment: Antibacterial activity against methicillin-resistant Staphylococcus aureus N315 after 24 hrs by two-fold serial dilution method; assay type: functional; details: N315, 24 h
[7] = tested on: Pseudomonas aeruginosa; experiment: Potentiation of norfloxacin-induced antibacterial activity against Pseudomonas aeruginosa ATCC 27853 at 2 times MIC after 24 hrs by two-fold serial dilution method; assay type: functional
[8] = tested on: Cyberlindnera jadinii; experiment: Potentiation of fluconazole-induced antifungal activity against Candida utilis at 8 times MIC after 24 hrs by two-fold serial dilution method; assay type: functional
[9] = tested on: Micrococcus luteus; experiment: Potentiation of norfloxacin-induced antibacterial activity against Micrococcus luteus ATCC 4698 at 2 times MIC after 24 hrs by two-fold serial dilution method; assay type: functional
[10] = tested on: Pseudomonas aeruginosa; experiment: Potentiation of chloromycin-induced antibacterial activity against Pseudomonas aeruginosa ATCC 27853 at 2 times MIC after 24 hrs by two-fold serial dilution method; assay type: functional
[11] = tested on: Staphylococcus aureus; experiment: Potentiation of norfloxacin-induced antibacterial activity against Staphylococcus aureus ATCC 6538 at MIC after 24 hrs by two-fold serial dilution method; assay type: functional
[12] = tested on: Candida albicans; experiment: Potentiation of fluconazole-induced antifungal activity against Candida albicans ATCC 76615 at 4 times MIC after 24 hrs by two-fold serial dilution method; assay type: functional
[13] = tested on: Candida; experiment: Antifungal activity against Candida mycoderma after 24 hrs by two-fold serial dilution method; assay type: functional; outline: as §1
[14] = tested on: Micrococcus luteus; experiment: Potentiation of chloromycin-induced antibacterial activity against Micrococcus luteus ATCC 4698 at 2 times MIC after 24 hrs by two-fold serial dilution method; assay type: functional
[15] = tested on: Staphylococcus aureus; experiment: Antibacterial activity against Staphylococcus aureus ATCC 6538 after 24 hrs by two-fold serial dilution method; assay type: functional; details: ATCC 6538, 24 h
[16] = tested on: Escherichia coli; experiment: Antibacterial activity against Escherichia coli JM109 after 24 hrs by two-fold serial dilution method; assay type: functional; details: JM109, 24 h
[17] = tested on: Salmonella typhi; experiment: Potentiation of norfloxacin-induced antibacterial activity against Bacillus typhi at 4 times MIC after 24 hrs by two-fold serial dilution method; assay type: functional, Salmonella enterica subsp. enterica serovar Typhi
[18] = tested on: Pseudomonas aeruginosa; experiment: Antibacterial activity against Pseudomonas aeruginosa ATCC 27853 after 24 hrs by two-fold serial dilution method; assay type: functional; details: ATCC 27853, 24 h
Outline: (§2)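 MIC taken as the lowest concentration giving complete growth inhibition, by standard two-fold serial dilution in 96-well plates following NCCLS. Stocks in DMSO, diluted in Mueller–Hinton broth. Inoculum adjusted with sterile saline to 1 × 10⁵ CFU. DMSO with inoculum and no drug served as solvent control. Growth read visually and spectrophotometrically, in triplicate.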

[19] = tested on: Aspergillus flavus; experiment: Potentiation of fluconazole-induced antifungal activity against Aspergillus flavus at 4 times MIC after 24 hrs by two-fold serial dilution method; assay type: functional
[20] = tested on: Candida albicans; experiment: Antifungal activity against Candida albicans ATCC 76615 after 24 hrs by two-fold serial dilution method; assay type: functional; details: ATCC 76615, 24 h; outline: as §1
[21] = tested on: Aspergillus flavus; experiment: Antifungal activity against Aspergillus flavus after 24 hrs by two-fold serial dilution method; assay type: functional; outline: as §1
[22] = tested on: Bacillus subtilis; experiment: Potentiation of chloromycin-induced antibacterial activity against Bacillus subtilis ATCC 21216 at 4 times MIC after 24 hrs by two-fold serial dilution method; assay type: functional
[23] = tested on: Micrococcus luteus; experiment: Antibacterial activity against Micrococcus luteus ATCC 4698 after 24 hrs by two-fold serial dilution method; assay type: functional; details: ATCC 4698, 24 h; outline: as §2
[24] = tested on: Candida; experiment: Potentiation of fluconazole-induced antifungal activity against Candida mycoderma at 4 times MIC after 24 hrs by two-fold serial dilution method; assay type: functional
[25] = tested on: Bacillus; experiment: Antibacterial activity against Bacillus proteus ATCC 13315 after 24 hrs by two-fold serial dilution method; assay type: functional; details: ATCC 13315, 24 h; outline: as §2
[26] = tested on: Bacillus subtilis; experiment: Antibacterial activity against Bacillus subtilis ATCC 21216 after 24 hrs by two-fold serial dilution method; assay type: functional; details: ATCC 21216, 24 h; outline: as §2
[27] = tested on: Salmonella typhi; experiment: Potentiation of chloromycin-induced antibacterial activity against Bacillus typhi at 4 times MIC after 24 hrs by two-fold serial dilution method; assay type: functional, Salmonella enterica subsp. enterica serovar Typhi
[28] = tested on: Saccharomyces cerevisiae; experiment: Antifungal activity against Saccharomyces cerevisiae after 24 hrs by two-fold serial dilution method; assay type: functional; outline: as §1
[29] = tested on: Saccharomyces cerevisiae; experiment: Potentiation of fluconazole-induced antifungal activity against Saccharomyces cerevisiae at 4 times MIC after 24 hrs by two-fold serial dilution method; assay type: functional
[30] = tested on: Salmonella typhi; experiment: Antibacterial activity against Bacillus typhi after 24 hrs by two-fold serial dilution method; assay type: functional, Salmonella enterica subsp. enterica serovar Typhi; details: Salmonella enterica
Outline: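 Two-fold serial dilution in 96-well plates following NCCLS; compounds dissolved in DMSO as stocks, then diluted in Mueller-Hinton broth; bacterial suspension adjusted with sterile saline to 1 × 10⁵ CFU; MIC taken as lowest concentration completely inhibiting growth, monitored visually and spectrophotometrically; DMSO-plus-inoculum well as solvent control; triplicate.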

[31] = tested on: Bacillus; experiment: Potentiation of norfloxacin-induced antibacterial activity against Bacillus proteus ATCC 13315 at 2 times MIC after 24 hrs by two-fold serial dilution method; assay type: functional
[32] = tested on: Staphylococcus aureus; experiment: Potentiation of chloromycin-induced antibacterial activity against Staphylococcus aureus ATCC 6538 at MIC after 24 hrs by two-fold serial dilution method; assay type: functional
[33] = tested on: Escherichia coli; experiment: Ratio of chloromycin MIC to compound MIC for Escherichia coli JM109; assay type: functional
[34] = tested on: Pseudomonas aeruginosa; experiment: Ratio of chloromycin MIC to compound MIC for Pseudomonas aeruginosa ATCC 27853; assay type: functional
[35] = tested on: Candida; experiment: Ratio of fluconazole MIC to compound MIC for Candida mycoderma; assay type: functional
[36] = tested on: Staphylococcus aureus; experiment: Ratio of norfloxacin MIC to compound MIC for Staphylococcus aureus ATCC 6538; assay type: functional
[37] = tested on: Staphylococcus aureus; experiment: Ratio of chloromycin MIC to compound MIC for Staphylococcus aureus ATCC 6538; assay type: functional
[38] = tested on: Saccharomyces cerevisiae; experiment: Ratio of fluconazole MIC to compound MIC for Saccharomyces cerevisiae; assay type: functional

Row | SMILES | MIC [4] | MIC [6] | MIC [13] | MIC [15] | MIC [16] | MIC [18] | MIC [20] | MIC [21] | MIC [23] | MIC [25] | MIC [26] | MIC [28] | MIC [30] | other results
1 | Fc1ccc(CN(Cc2nc3ccccc3[nH]2)c2cc(C(F)(F)F)cc(C(F)(F)F)c2)c(F)c1 | 32 µg/mL (≈ 65.9 µM) | 32 µg/mL (≈ 65.9 µM) | 32 µg/mL (≈ 65.9 µM) | 8 µg/mL (≈ 16.5 µM) | 16 µg/mL (≈ 33 µM) | 16 µg/mL (≈ 33 µM) | 16 µg/mL (≈ 33 µM) | 16 µg/mL (≈ 33 µM) | 8 µg/mL (≈ 16.5 µM) | 16 µg/mL (≈ 33 µM) | 16 µg/mL (≈ 33 µM) | 16 µg/mL (≈ 33 µM) | 32 µg/mL (≈ 65.9 µM) | fractional inhibitory concentration index (FICI) [1]: 0.25; fractional inhibitory concentration index (FICI) [2]: 0.375; fractional inhibitory concentration index (FICI) [3]: 0.25; fractional inhibitory concentration index (FICI) [5]: 0.25; fractional inhibitory concentration index (FICI) [7]: 0.375; fractional inhibitory concentration index (FICI) [8]: 0.5; fractional inhibitory concentration index (FICI) [9]: 0.375; fractional inhibitory concentration index (FICI) [10]: 0.25; fractional inhibitory concentration index (FICI) [11]: 0.25; fractional inhibitory concentration index (FICI) [12]: 0.25; fractional inhibitory concentration index (FICI) [14]: 0.5; fractional inhibitory concentration index (FICI) [17]: 0.25; fractional inhibitory concentration index (FICI) [19]: 0.375; fractional inhibitory concentration index (FICI) [22]: 0.375; fractional inhibitory concentration index (FICI) [24]: 0.25; fractional inhibitory concentration index (FICI) [27]: 0.25; fractional inhibitory concentration index (FICI) [29]: 0.375; fractional inhibitory concentration index (FICI) [31]: 0.25; fractional inhibitory concentration index (FICI) [32]: 0.25
2 | FC(F)(F)c1cc(NCc2nc3ccccc3[nH]2)cc(C(F)(F)F)c1 | 8 µg/mL (≈ 22.3 µM) | 16 µg/mL (≈ 44.5 µM) | 2 µg/mL (≈ 5.57 µM) | 2 µg/mL (≈ 5.57 µM) | 2 µg/mL (≈ 5.57 µM) | 4 µg/mL (≈ 11.1 µM) | 2 µg/mL (≈ 5.57 µM) | 8 µg/mL (≈ 22.3 µM) | 8 µg/mL (≈ 22.3 µM) | 2 µg/mL (≈ 5.57 µM) | 4 µg/mL (≈ 11.1 µM) | 2 µg/mL (≈ 5.57 µM) | 2 µg/mL (≈ 5.57 µM) | Ratio [33]: 8; Ratio [34]: 4; Ratio [35]: 2; Ratio [36]: 4; Ratio [37]: 4; Ratio [38]: 8
